ERa coact inh: blocks coactivator binding to human estrogen receptor alpha; P03372; TR-FRET ER-alpha LBD / SRC-1 peptide, estradiol-bound; actives 1.7% (n = 86,000); inhibition, % at 25.6 µM; in the data active means inhibition above about 50%;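 further: 0% = receptor plus peptide control and 100% = peptide only without receptor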
Rev-RRE block: HIV Rev-RRE protein-RNA interaction inhibition; P05866; Rev peptide-RRE RNA binding, FRET; inhibition, % at 8 µM; actives 0.79% (n = 97,000);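 active means inhibition above the screen-wide mean plus 3 SD, cut at about 35% in these data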;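 further: 0% = median DMSO wells and 100% = median Neomycin B control wells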
Target sequence (P05866 whole entry, looked up): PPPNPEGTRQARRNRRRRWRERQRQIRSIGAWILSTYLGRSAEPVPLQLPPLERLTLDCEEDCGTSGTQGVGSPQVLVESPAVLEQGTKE
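Test system – labelled RRE RNA duplex and labelled Rev peptide · Signal – fluorescein-to-Cy5 FRET, 480 nm excitation · Evaluation – % inhibition of FRET ratio versus controls · Benchmarks – DMSO low control, neomycin B high control · Incubation – 5 min RNA-compound premix plus 15 min binding step, 25 °C · Medium – HEPES pH 7.5 salt buffer with EDTA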
ERa coact pot: enhances coactivator binding to human estrogen receptor alpha. P03372. TR-FRET ERalpha-LBD/SRC-Cy5 coactivator binding, 2 h; 100 = basal binding, no effect. coactivator binding (% of control), % at 25.6 µM. actives 1.3% (n = 86,000). AID 639; in the data active means activity above about 200%;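 further: binding measured in presence of low estradiol as agonist stimulus; 0% = peptide alone without receptor and 100% = receptor with peptide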
ERb SRC1 inh: blocks coactivator binding to human estrogen receptor beta. Q92731. TR-FRET ER-beta LBD / SRC1-Cy5 peptide binding; receptor agonist-loaded with 1 µM estradiol. inhibition, % at 25.6 µM. actives 1.3% (n = 86,000). AID 633;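 active means compounds whose percent inhibition of the receptor-coactivator binding signal exceeds about 50% in the single-dose screen, limit read from the data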;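 further: 0% = receptor plus peptide wells without compound and 100% = peptide-only wells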
FAK blocker: blocks human focal adhesion kinase activity | Q05397 | biochemical FAK kinase activity assay | inhibition, %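 (tested at 7 µM)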 | actives 0.84% (n = 97,000) | AID 727; in the data active means inhibition above about 19%;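 further: 0% = DMSO and 100% = reference compound high control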
Smad3 FoxH1 inh: blocks human Smad3 binding to FoxH1 peptide; P84022; AID 630; TR-FRET Smad3/Dy647-FoxH1 peptide binding, europium anti-His; inhibition, % at 25 µM; actives 0.29% (n = 88,000);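 active means compounds that reduce the energy-transfer binding signal between the protein and its labelled peptide by more than half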;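 further: 0% = Smad3 plus labelled peptide maximal FRET and 100% = peptide-only background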
Target sequence (P84022 whole entry, looked up): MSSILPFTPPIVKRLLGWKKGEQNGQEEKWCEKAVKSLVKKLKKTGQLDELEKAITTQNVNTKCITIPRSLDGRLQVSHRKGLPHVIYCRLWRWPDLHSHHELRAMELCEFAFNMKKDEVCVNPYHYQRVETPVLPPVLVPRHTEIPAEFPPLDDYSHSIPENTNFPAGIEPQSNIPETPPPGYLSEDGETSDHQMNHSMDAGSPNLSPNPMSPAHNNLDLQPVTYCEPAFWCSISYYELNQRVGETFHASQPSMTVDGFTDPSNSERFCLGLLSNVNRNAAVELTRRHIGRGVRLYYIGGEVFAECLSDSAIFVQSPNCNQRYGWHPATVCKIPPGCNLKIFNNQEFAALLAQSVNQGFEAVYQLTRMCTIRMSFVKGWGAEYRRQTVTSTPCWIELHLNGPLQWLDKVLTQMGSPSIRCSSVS
Numbers without * were called inactive; . = no result shown; [ ] = dose if it differs, or a comment. Rows were chosen to be rich in hits. Some 4% of all compounds tested hit in one or more screens of this group.

SMILES	ERa coact inh	Rev-RRE block	ERa coact pot	ERb SRC1 inh	FAK blocker	Smad3 FoxH1 inh
N#Cc1c(N)nc(SCC(=O)C23CC4CC(CC(C4)C2)C3)c(C#N)c1-c1ccc(Cl)cc1	34	10	479*[fluorescence artefact?]	32	-8	17
O=C/C(=C\Nc1ccc(Cl)cn1)c1nc2ccccc2o1	54*[fluorescence artefact?]	10	165	32	1	-6
CCOC(=O)c1c(NC(=O)c2cccs2)sc2c1CCN(C(=O)OCC)C2	7	10	119	4	5	15
NCC(=O)N[C@H](CO)C(=O)O	.	.	.	.	.	-2
Cn1c(-c2ccc3nc(N)sc3c2)nc2cc(N)ccc21	64*[fluorescence artefact?]	3	27	54*[fluorescence artefact?]	6	6
CCN1c2ccccc2NC2N=C(OC)C(c3ccccc3)C21 (stereo not given)	0	-3	100	2	1	4
CC(C)(CC(=O)Nc1ccccc1)C(=O)O	.	.	.	.	.	2
COc1ccc2c(C)cc(SCC(=O)N3CCOCC3)nc2c1	23	60*	93	31	0	9
Cc1ccc(C(=O)Oc2ccc(C(=O)COC(=O)C3CC(=O)N(Cc4ccco4)C3)cc2)cc1 (stereo not given)	24	-3	274*[fluorescence artefact?]	7	7	5
O=C(Nc1cccc(C(F)(F)F)c1)c1ccc2nc(-c3ccco3)c(-c3ccco3)nc2c1	84*[fluorescence artefact?]	16	16	81*[fluorescence artefact?]	14	2
CC(=O)c1cccc(S(=O)(=O)N2CCN(c3nc4cc(C)cc(C)c4cc3C#N)CC2)c1	40	4	183	58*[fluorescence artefact?]	-5	-12
Cc1ccc(S(=O)(=O)N2CCN(c3nc4ccccc4nc3-n3nc(C)cc3C)CC2)cc1	9	4	185	-9	-9	2
Cc1cccc(OCC(=O)Nc2ccc(N3CCN(C(=O)c4ccco4)CC3)cc2)c1	.	0	.	.	6	.
O=C(CSc1nc(C2CC2)nc2ccccc12)N1c2ccccc2Sc2ccc(C(F)(F)F)cc21	.	10	.	.	8	.
Cc1cc(C)c2cc(C#N)c(N3CCCN(S(=O)(=O)c4ccccc4)CC3)nc2c1	24	15	262*[fluorescence artefact?]	27	-2	4
CCOC(=O)C1=C(c2cccc(Oc3ccccc3)c2)NC(=S)NC1C (stereo not given)	.	2	.	.	1	.
CCOc1cccc(-c2nnc3sc(-c4cc(OC)c(OC)c(OC)c4)nn23)c1	73*	.	161	46	.	-30
Cn1nc(-c2ccc(N3CCOCC3)c(NC(=O)COc3ccccc3)c2)c2ccccc2c1=O	2	5	133	0	-1	13
O=C(O)/C=C/C(=O)Nc1ncn[nH]1	.	.	.	.	.	-12
Cc1cccc(-n2nnc(C(=O)Nc3ccc(F)cc3)c2N)c1	63*[fluorescence artefact?]	3	70	37	3	4
CCc1ccccc1NC(=O)c1cnc2scc(C)n2c1=O	10	-1	216*[fluorescence artefact?]	11	2	10
O=C(Cn1cnc2sc(-c3ccccc3)cc2c1=O)NCc1ccco1	66*[fluorescence artefact?]	6	147	46	15	-7
CC1CCN(Cc2ccc(NC(=O)C3CCN(c4nnc(-n5cccc5)s4)CC3)cc2)CC1	85*[fluorescence artefact?]	.	146	72*[fluorescence artefact?]	.	16
CCOC(=O)c1ccc(NCn2c(=O)oc3ccccc32)cc1	7	55*	124	7	-4	12
Cc1sc(NC(=O)CSc2nnc(COc3ccc(Cl)cc3)n2C)c(C#N)c1C	41	4	317*[fluorescence artefact?]	42	-1	6
SMILES	ERa coact inh	Rev-RRE block	ERa coact pot	ERb SRC1 inh	FAK blocker	Smad3 FoxH1 inh
Cc1cc(N2CCN(C(=O)c3ccco3)CC2)n2nc(C)c(-c3ccccc3)c2n1	-28	3	220*	5	-2	3
FC(F)(F)c1cccnc1N1CCN(c2ncnc3nc[nH]c23)CC1	56*[fluorescence artefact?]	.	74	-13	.	-7
O=C(O)CSc1ccc([N+](=O)[O-])cc1[N+](=O)[O-]	.	.	.	.	.	11
CSCC[C@@H](C(=O)O)N1Cc2ccccc2C1=O	1	.	117	7	.	-8
CCCCNc1c2c3c(cccc3n(C)c1=O)C(=O)c1ccccc1-2	-22	142*[fluorescence artefact?]	94	-23	6	-2
O=C(COc1ccc(F)cc1)Nc1ccc(-n2cnnn2)cc1	-1	0	124	0	2	-6
Cc1ccc2[nH]c(=O)c(C3C(C#N)=C(N)Oc4c3ccc3cccnc43)cc2c1 (stereo not given)	79*	6	49	61*	1	2
CC(=O)N1CCC2(CC1)C(C#N)=C(N)Oc1c2sc2nc(C)cc(C)c12	6	.	101	9	.	-2
O=C(O)[C@@H]1[C@H](C(=O)Nc2ccccc2)[C@@H]2C=C[C@H]1O2	.	.	.	.	.	9
CCOC(=O)c1c(C)n(-c2ccc(C)cc2)c2c(C(C(C)=O)C(=O)O)c(Br)c(O)c(O)c12 (stereo not given)	.	8	.	.	-2	.
COc1ccc(CNC(=O)C2CC(c3cccc(OC)c3)=NO2)cc1 (stereo not given)	-6	4	108	73*[fluorescence artefact?]	-6	-3
COc1ccccc1N1CCN(C(=O)c2cc3c(s2)CCC3)CC1	64*	-4	61	43	8	5
COC(=O)C1CCN(C(=O)Cc2ccc(OC)c(OC)c2)CC1	-2	5	124	-4	-1	8
COc1ccc(CN2CCn3ncc(C(=O)Nc4cc(C)cc(C)c4)c3C2=O)cc1	15	4	252*[fluorescence artefact?]	5	9	-9
COc1ccc(Oc2cc(C(F)(F)F)cnc2C(N)=O)cc1	12	6	118	10	-3	0
CCOC(=O)c1c(C)oc2c1c(C=NC1CCS(=O)(=O)C1)c(O)c1ccccc12 (stereo not given)	70*	8	79	44	-1	15
COc1ccc(C(=O)Nc2nccs2)cc1OC	4	.	110	2	.	1
CCOC(=O)CC(=O)CSc1nc(N)c(C#N)c(-c2ccc(Cl)cc2)c1C#N	15	14	220*[fluorescence artefact?]	19	-13	5
COc1cc(C)c(S(=O)(=O)NCc2ccc3c(c2)OCO3)cc1C	66*	7	79	0	1	9
O=C/C(=C\Nc1ccc(Cl)cn1)c1nc2cc(Cl)ccc2o1	88*[fluorescence artefact?]	21	40	56*[fluorescence artefact?]	4	6
CC1(C)CC(=O)C=C(NC2CCCCCCC2)C1	95*[fluorescence artefact?]	-3	109	2	-3	0
CCN(CC)S(=O)(=O)c1cccc(-c2nnc(SCCCC(=O)c3ccc(F)cc3)o2)c1	1	5	578*[fluorescence artefact?]	27	0	-5
O=C(CCCN1C(=O)c2ccccc2C1=O)Nc1c(C(=O)C2CC2)oc2ccccc12	2	6	111	-2	-3	-8
O=C1C[C@H]2C(=O)[C@@H]1[C@@H](C(=O)O)[C@H]2C(=O)O	.	.	.	.	.	-8
CCC(C)NS(=O)(=O)c1ccc(NC(C)=O)cc1 (stereo not given)	-21	-1	99	-23	-1	-1
COC(=O)C1=C(C)NC(C)=C(C(=O)OC)C1c1ccc2ccccc2n1	-13	9	92	-3	-6	-18

Screening data deposited in PubChem by several laboratories.
